Hits are enriched below; roughly 4.9% of the tested compounds scored in any of these assays.
NPY Y1 blocker: NPY-Y1 receptor antagonists, primary screen, cell-based; Neuropeptide Y receptor type 1 (Homo sapiens), P25929; 200,000 tested, 1% active; inhibition, % at 3.6 µM; HEK293-CNG Y1 cells, membrane potential fluorescence; NPY at EC95, then isoproterenol;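 active = inhibition above the campaign mean inhibition of all tested compounds plus 3 SD, cut at about 20% in these data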;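 also: 0% = DMSO wells given NPY plus isoproterenol and 100% = isoproterenol alone without NPY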
Target sequence (P25929 whole entry, looked up): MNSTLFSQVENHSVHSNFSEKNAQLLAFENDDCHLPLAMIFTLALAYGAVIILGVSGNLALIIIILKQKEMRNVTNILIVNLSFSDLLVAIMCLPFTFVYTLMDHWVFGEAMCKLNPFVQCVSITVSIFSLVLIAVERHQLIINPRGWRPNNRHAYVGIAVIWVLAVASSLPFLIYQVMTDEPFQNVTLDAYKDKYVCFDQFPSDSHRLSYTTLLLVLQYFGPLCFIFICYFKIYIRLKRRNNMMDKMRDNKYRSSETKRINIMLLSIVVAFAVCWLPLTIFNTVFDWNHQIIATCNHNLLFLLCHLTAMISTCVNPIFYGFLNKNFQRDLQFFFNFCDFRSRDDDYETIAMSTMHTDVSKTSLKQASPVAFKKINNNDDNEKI
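Assay system: HEK293 Y1/CNG channel cell line; Doses: single compound dose of 3.6 µM, 0.4% DMSO; Timing: dye 3 h, compound 60 min room temperature, stimulation 45 min; Technique: Membrane-potential fluorescent dye readout; Measure: % inhibition of NPY effect.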
NPY-Y1 PAM-ag: NPY-Y1 receptor potentiators or agonists, primary screen, cell-based | Neuropeptide Y receptor type 1 (Homo sapiens), P25929 | NPY-Y1 expressing cells, potentiator/agonist activation | activation, % at 3.6 µM | 220,000 tested, 0.37% active | AID 1304, 2008; in the data active = activation above about 33%, passing the limit was not always enough;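 also: cells stimulated with NPY at EC10 then isoproterenol at EC100; 0% = low agonist plus stimulus and 100% = saturating agonist plus stimulus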
WT yeast gro inh: growth inhibition of WT strain, primary screen, mitochondrial fusion inhibitor project, WT and mutant strains, chemical genetic; mitochondrial fusion phenotypic screen; inhibition, % at 10 µM; 190,000 tested, 2.1% active; in the data active = inhibition above about 58%; tested in S. cerevisiae
RAM inhibit: inhibitors of the yeast RAM network, primary screen, dse1pr::URA3 reporter, 5-FOA selection; S. cerevisiae dse1pr::URA3 reporter, 5-FOA growth OD615, 2 d; analog-sensitive cbk1-as2 kinase mutant strain; inhibition, % at 50 µM; 190,000 tested, 1.8% active;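 active = inhibition above a set limit, 3 SD over mean compound inhibition, cut at about 8.4% in these data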;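 also: 0% = DMSO-only wells with no growth and 100% = 10 µM 1-NA-PP1 full growth; inhibition rescues growth on 5-FOA so higher OD means more RAM inhibition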
NPY-Y2 PAM-ag: NPY-Y2 potentiators or agonists, primary screen, cell-based; cells expressing NPY-Y2, potentiator/agonist read-out; 220,000 tested, 0.45% active; AID 1359, 2008; activation, % at 3.6 µM; in the data active = activation above about 27%;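 also: cells stimulated with NPY near EC25 plus isoproterenol at EC100; 0% = vehicle plus submaximal agonist and 100% = vehicle plus saturating agonist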
NPY Y2 blocker: NPY-Y2 receptor antagonists, primary screen, cell-based; NPY-Y2 expressing cells, antagonist mode; inhibition, % at 2.7 µM; 140,000 tested, 0.99% active; in the data active = inhibition above about 17%;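 also: 0% = vehicle with agonist challenge and 100% = reference antagonist with challenge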
An asterisk follows results filed as active; x = no result shown.

SMILES | NPY Y1 blocker | NPY-Y1 PAM-ag | WT yeast gro inh | RAM inhibit | NPY-Y2 PAM-ag | NPY Y2 blocker
COc1ccc(-c2cn3cc(C(=O)NN)ccc3n2)cc1 | 4.4 | -1.5 | 35.3 | 1.9 | -2.2 | x
O=C(Nc1nc2ccccc2[nH]1)c1cccs1 | -3.2 | -5.5 | 2.9 | -0.1 | -10.0 | x
Cc1ccc(/C=N/n2cnc3sc(-c4ccccc4)cc3c2=O)o1 | 1.4 | -0.4 | 86.0* | 2.3 | 7.0 | 7.7
COc1ccc(-c2cn[nH]c2-c2ccc(OCc3ccc([N+](=O)[O-])cc3)cc2O)cc1 | -0.9 | -10.6 | 68.2* | 4.5 | 5.7 | -0.9
Cc1cc(C)nc(-n2nc(C)c(C3(O)C(=O)Nc4ccc(F)cc43)c2N)n1 (configuration not stated) | 0.2 | 17.2 | 12.4 | 0.7 | 17.8 | 0.5
N=c1c(-c2nc3ccccc3[nH]2)cc(C(=O)c2cccs2)nn1-c1ccc(Cl)cc1 | -8.8 | 47.7* | x | x | 42.8* | 0.0
CC[C@@H](C)[C@H](NC(=O)OC(C)(C)C)c1nnc(S(=O)(=O)Cc2cc(C)ccc2C)o1 | -4.0 | -13.7 | 66.1* | 4.9 | 1.6 | 1.2
Cc1ccc(CSc2ncnc3c2cnn3Cc2ccccc2)cc1 | 2.0 | 7.7 | 76.1* | 0.2 | -14.8 | 5.1
O=C(NCCN1CCN(c2ccccc2)CC1)C1CCN(S(=O)(=O)N2CCOCC2)CC1 | -1.7 | 31.8* | -6.6 | 1.1 | -8.1 | -1.1
CCOC(=O)CSc1nc2sc(C)c(C)c2c(=O)n1C | 6.3 | -5.9 | -6.3 | 2.0 | -4.3 | 2.9
CCCC(=O)Oc1ccc(N(C(=O)CCC)S(=O)(=O)c2cccc([N+](=O)[O-])c2)cc1 | 9.4 | -16.0 | 4.5 | 3.8 | 6.9 | 3.6
Cc1ccc(/C=C/c2nc3ccccc3c(=O)n2CCc2ccccc2)cc1 | -1.0 | 4.3 | 1.9 | 10.1* | 6.3 | 4.5
CCC(NC(=O)c1ccccc1NC(=O)c1ccc(OC)cc1)C(=O)N1CCCC1 (configuration not stated) | 1.3 | 20.4 | -7.6 | 1.3 | 10.2 | -1.7
CCOC(=O)c1c(NC(=O)C(C)N2CCN(C(=O)c3ccco3)CC2)sc2c1CCCC2 (configuration not stated) | 2.6 | 11.3 | 69.6* | 0.3 | -0.4 | 3.7
COc1ccc(CNC(=O)C(C#N)c2nc3ccccc3nc2N2CCCC2)cc1 (configuration not stated) | -4.6 | -6.2 | 8.5 | 6.2 | 10.2 | 1.7
Cn1nc(C(C)(C)C)c([N+](=O)[O-])c1C(=O)Nc1cccc2ccccc12 | x | -12.5 | x | x | 2.2 | x
O=c1cc(-c2ccccc2)nc(SCc2ccccc2F)[nH]1 | 9.6 | -14.8 | 0.4 | 9.3* | -12.3 | x
O=C(O)CC1(O)C(=O)N(Cc2ccccc2)c2ccccc21 (configuration not stated) | -0.1 | 6.0 | -10.3 | 2.5 | -10.0 | x
Nn1cc(-c2ccccc2)nc1SCC(=O)N1CCN(S(=O)(=O)c2ccc(Cl)cc2)CC1 | -4.9 | 2.8 | 18.4 | 9.8* | -20.1 | 1.8
CCc1cc2c(=O)c(-c3cscn3)coc2cc1O | -0.8 | 21.0 | 69.0* | 1.7 | 5.6 | -3.0
COc1ccc(N(CC(=O)Nc2ccccc2C(N)=O)S(=O)(=O)c2ccc(C)c([N+](=O)[O-])c2)cc1 | -1.3 | 14.9 | -4.0 | 10.1* | 16.1 | x
CSc1ccc(C(=O)C2CCCN(C(=O)CCCn3cncn3)C2)cc1 (configuration not stated) | -1.3 | -5.8 | 0.9 | 2.6 | -1.1 | x
O=C(CN1C(=O)C2C3C=CC(C4CC34)C2C1=O)Nc1cnc2ccccc2c1 (configuration not stated) | 1.1 | 16.6 | -7.7 | 4.3 | -0.5 | x
Cc1ccc(OCC(=O)c2ccc3c(c2)CCCC3)cc1C | 15.1 | -28.8 | 58.5* | 2.7 | -25.9 | 8.7
c1ccc(CSc2nnnn2-c2ccccc2)cc1 | -1.3 | -0.3 | 10.1 | -0.6 | 9.7 | 0.6
COc1ccc(O)c(-c2cc(-c3cccc(Br)c3)n[nH]2)c1 | -0.7 | 22.9 | -2.6 | 10.5* | 27.2 | -1.6
CCOC(=O)c1c(NC(=O)c2ccccc2C)sc2c1CC(C)(C)OC2 | 9.3 | -52.5 | 21.9 | 8.8* | -21.9 | 4.8
